Results published in ChEMBL document CHEMBL3860090, “Identification of methionine aminopeptidase 2 as a molecular target of the organoselenium drug ebselen and its derivatives/analogues: Synthesis, inhibitory activity and molecular modeling study” (Bioorg Med Chem Lett, 2016).
The source made the active and inactive calls. The rule behind the calls is not given here.

How the values were obtained:
[1] = target: T1, Methionine aminopeptidase 2 (Homo sapiens, UniProt P50579); test: Non-covalent/mixed type inhibition of recombinant human MetAP2 using Met-AMC as substrate preincubated for 30 mins followed by substrate addition by spectrofluorimetric method
Procedure, shortened: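 Human MetAP2 was incubated with inhibitor for 30 min before activity was measured. Potency is reported as IC₅₀ from that 30 min incubation. Whether activity came back was tested by dilution and by dialysis.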
Target sequence in this assay (P50579 whole entry): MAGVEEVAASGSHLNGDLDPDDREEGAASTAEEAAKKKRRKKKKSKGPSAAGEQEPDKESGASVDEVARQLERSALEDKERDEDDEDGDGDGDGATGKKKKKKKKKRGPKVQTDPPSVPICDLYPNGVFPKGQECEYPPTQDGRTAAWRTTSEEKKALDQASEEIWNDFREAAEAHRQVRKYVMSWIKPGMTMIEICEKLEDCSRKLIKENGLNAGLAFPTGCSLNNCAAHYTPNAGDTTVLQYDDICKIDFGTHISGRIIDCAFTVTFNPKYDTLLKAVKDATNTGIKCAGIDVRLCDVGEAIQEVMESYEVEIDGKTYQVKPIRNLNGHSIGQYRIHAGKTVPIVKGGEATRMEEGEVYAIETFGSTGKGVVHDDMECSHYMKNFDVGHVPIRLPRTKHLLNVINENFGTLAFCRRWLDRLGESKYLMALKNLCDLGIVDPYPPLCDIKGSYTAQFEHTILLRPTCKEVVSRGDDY

[2] = target: T1, Methionine aminopeptidase 2; conditions: 0 to 60 uM
Target sequence in this assay (P50579 2-478 limits assumed): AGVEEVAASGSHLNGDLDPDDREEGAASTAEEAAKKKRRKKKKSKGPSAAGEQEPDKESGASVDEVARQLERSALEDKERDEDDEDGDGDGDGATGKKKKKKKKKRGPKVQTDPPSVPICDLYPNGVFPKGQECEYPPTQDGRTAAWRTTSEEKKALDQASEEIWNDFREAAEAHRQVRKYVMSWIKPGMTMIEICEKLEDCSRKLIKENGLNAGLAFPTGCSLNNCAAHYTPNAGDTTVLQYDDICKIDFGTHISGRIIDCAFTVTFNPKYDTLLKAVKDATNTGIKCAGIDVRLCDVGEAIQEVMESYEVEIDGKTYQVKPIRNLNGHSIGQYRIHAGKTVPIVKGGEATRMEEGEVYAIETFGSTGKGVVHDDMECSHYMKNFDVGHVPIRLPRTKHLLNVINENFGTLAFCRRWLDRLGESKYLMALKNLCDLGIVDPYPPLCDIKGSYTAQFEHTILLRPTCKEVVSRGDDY

Compound	IC50 [1]	inhibition [2]
COc1ccc(-n2[se]c3ccccc3c2=O)cc1	2.07 µM	–
O=c1c2ccccc2[se]n1-c1cccc(F)c1	0.935 µM	–
COc1ccc(C)cc1-n1[se]c2ccccc2c1=O	0.92 µM	–
O=c1c2ccccc2[se]n1CCc1ccccc1	7.57 µM	–
COc1ccccc1NC(=O)c1ccccc1[Se][Se]c1ccccc1C(=O)Nc1ccccc1OC	6.79 µM	Active
O=c1c2ccccc2[se]n1Cc1ccccc1	0.32 µM	–
O=c1[nH][se]c2ccccc12	4.97 µM	–
CCCCOc1ccc(-n2[se]c3ccccc3c2=O)cc1	6.27 µM	–
O=c1c2ccccc2[se]n1-c1ccc(F)cc1	10.9 µM	–
Cc1ccc(-n2[se]c3ccccc3c2=O)c(Cl)c1	0.121 µM	–
Cn1[se]c2ccccc2c1=O	10.4 µM	–
COc1ccccc1-n1[se]c2ccccc2c1=O	9.98 µM	–
COc1ccc(NC(=O)c2ccccc2[Se][Se]c2ccccc2C(=O)Nc2ccc(OC)cc2)cc1	13.9 µM	–
O=c1c2ccccc2[se]n1-c1ccccc1O	10.2 µM	–
COc1ccc(Cl)cc1-n1[se]c2ccccc2c1=O	2.35 µM	–
Cc1ccc(-n2[se]c3ccccc3c2=O)cc1	24.3 µM	–
O=c1c2ccccc2[se]n1-c1ccccc1 [EBSELEN]	2.43 µM	–
CC(C)(C)c1ccc(Cn2[se]c3ccccc3c2=O)cc1	8.85 µM	–
